pIC50: −log10 of the molar value. Activity calls are given as the source filed them. The calls are words filed in the database; no cut-off is given here.
What was measured:
[1] = system: MCF7; assay: Induction of apoptosis in human MCF7 cells assessed as apoptotic cells at 1 uM after 48 hrs by annexin V staining-based flow cytometry (reference value: 3.44 %); format: functional
[2] = system: MCF7; assay: Induction of apoptosis in human MCF7 cells assessed as reduction in cyclin B1 protein expression at 2 uM after 16 hrs by Western blotting analysis; format: functional; set-up: scale not given: the % may be the effect or the level left
Summary of the method: (§1)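 MCF-7 seeded at 5 × 10⁴/cm² and exposed at 24 h to 2 µM compound for 0, 4, 8, 16 and 24 h. Lysates separated on 12% SDS gels, transferred to nitrocellulose, blocked in 5% milk. Primary antibodies applied overnight at 4 °C, then secondary 1 h at room temperature. Detection by ECL chemiluminescence with β-actin as loading reference.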

[3] = system: MCF7; assay: Induction of apoptosis in human MCF7 cells assessed as apoptotic cells at 2 uM after 48 hrs by annexin V staining-based flow cytometry (reference value: 3.44 %); format: functional
[4] = system: MCF7; assay: Cell cycle arrest in human MCF7 cells assessed as accumulation at G2-M phase at 3 uM after 24 hrs by propidium iodide/RNAse staining-based FACS analysis (reference value: 8.20 %); format: functional
[5] = system: HT-29; assay: Cytotoxicity against human HT-29 cells after 3 days by SRB assay; format: functional, cell-based; conditions: HT-29, 72 h
Summary of the method: (§2)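 Cells seeded at 5 × 10³ cells/cm² in quadruplicate and, after 24 h, treated with increasing concentrations for 3 days. Compounds diluted from DMSO stock, final DMSO <0.1% v/v. Cells were fixed with cold 10% TCA, stained with 0.4% sulforhodamine B in 1% acetic acid, and dye solubilised in 10 mM Tris-base pH 10.5. OD read at 492 nm. IC50 obtained by linear interpolation on a semi-log dose-response curve.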

[6] = system: RKO; assay: Cytotoxicity against human RKO cells after 3 days by SRB assay; format: functional, cell-based; conditions: 72 h; summary of the method: as §2
[7] = system: MCF7; assay: Induction of apoptosis in human MCF7 cells assessed as increase in p27 expression at 2 uM after 4 to 24 hrs by Western blotting analysis relative to control; format: functional, cell-based; summary of the method: as §1
[8] = Therapeutic index, ratio of IC50 for human MCF10A cells to IC50 for human MCF7 cells; format: cell-based, MCF-10A; conditions: MCF10A cells versus MCF7 cells, read-out: Ratio IC50
[9] = Therapeutic index, ratio of IC50 for human MCF10A cells to IC50 for human MDA-MB-231 cells; format: cell-based, MCF-10A; conditions: MCF10A cells versus MDA-MB-231 cells, read-out: Ratio IC50
[10] = system: MCF7; assay: Induction of apoptosis in human MCF7 cells assessed as early apoptotic cells at 3 uM after 48 hrs by annexin V staining-based flow cytometry (reference value: 0.205 %); format: functional
[11] = system: MCF7; assay: Cytotoxicity against human MCF7 cells after 3 days by SRB assay; format: functional, cell-based; conditions: MCF7, 72 h
Summary of the method: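 Cells seeded in quadruplicate at 5 × 10³ cells/cm². Compound added at 24 h over increasing concentrations for 3 days. Cells fixed with cold 10% TCA, stained with 0.4% sulforhodamine B in 1% acetic acid, dye solubilized in 10 mM Tris pH 10.5, OD read at 492 nm. IC50 taken by linear interpolation of the semi-log dose-response curve. DMSO below 0.1% final.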

[12] = system: MCF7; assay: Cell cycle arrest in human MCF7 cells assessed as accumulation at […] phase at 1 uM after 48 hrs by propidium iodide/RNAse staining-based FACS analysis (reference value: 8.02 %); format: functional
[13] = Cytotoxicity against human CCD-18Co cells after 3 days by SRB assay; format: cell-based; conditions: 72 h; summary of the method: as §2
[14] = system: MCF7; assay: Induction of apoptosis in human MCF7 cells assessed as apoptotic cells at 3 uM after 48 hrs by annexin V staining-based flow cytometry (reference value: 3.44 %); format: functional
[15] = system: Mus musculus; assay: Toxicity in C57BL/6 mouse allografted with mouse E0771 cells assessed as survival at 5 to 15 mg/kg, po; format: organism-based; set-up: dose 5-15 mg/kg, route oral; conditions: in vivo
Summary of the method: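 C57BL/6 mice (10 per group) injected subcutaneously in the right side with 1 × 10⁶ E0771 cells. At day 9, with tumours at 75 mm³, mice were randomised to oral vehicle (1% methylcellulose) or 5, 10 or 15 mg/kg on six occasions. Animals were monitored to day 42 for survival and for signs of toxicity such as hair loss or diarrhoea.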

[16] = system: MCF7; assay: Induction of apoptosis in human MCF7 cells assessed as increase in E-cadherin expression at 1 to 2 uM after 48 hrs by FACS analysis; format: functional, cell-based
Summary of the method: (§3)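 MCF-7 seeded at 5 × 10⁴/cm² and treated at 24 h with 1 or 2 µM compound for 48 h. Labelled with fluorochrome-conjugated anti-E-cadherin or anti-β-catenin antibody for 30 min at 4 °C in the dark, washed in PBS. Mean fluorescence intensity measured by FACScan flow cytometry.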

[17] = system: MCF7; assay: Cell cycle arrest in human MCF7 cells assessed as accumulation at G2-M phase at 2 uM after 24 hrs by propidium iodide/RNAse staining-based FACS analysis (reference value: 8.20 %); format: functional
[18] = system: MCF7; assay: Cell cycle arrest in human MCF7 cells assessed as accumulation at G0-G1 phase at 2 uM after 24 hrs by propidium iodide/RNAse staining-based FACS analysis (reference value: 42.34 %); format: functional
[19] = system: MCF7; assay: Induction of apoptosis in human MCF7 cells assessed as increase in beta-cadenin expression at 1 to 2 uM after 48 hrs by FACS analysis; format: functional, cell-based; summary of the method: as §3
[20] = system: MCF7; assay: Induction of apoptosis in human MCF7 cells assessed as early apoptotic cells at 2 uM after 48 hrs by annexin V staining-based flow cytometry (reference value: 0.205 %); format: functional
[21] = system: MCF7; assay: Induction of apoptosis in human MCF7 cells assessed as late apoptotic cells at 1 uM after 48 hrs by annexin V staining-based flow cytometry (reference value: 3.24 %); format: functional
[22] = Therapeutic index, ratio of IC50 for human CCD-18Co cells to IC50 for human RKO cells; format: cell-based; conditions: CCD-18Co cells versus RKO cells, read-out: Ratio IC50
[23] = molecular target: Mitogen-activated protein kinase; ERK1/ERK2 (Homo sapiens) (UniProt P27361+P28482); assay: Increase of p44/42 MAPK phosphorylation in human MCF7 cells at 2 uM up to 4 hrs by Western blotting analysis relative to control; format: cell-based; summary of the method: as §1
Mitogen-activated protein kinase; ERK1/ERK2 (Homo sapiens), sequence (P27361 whole entry, looked up): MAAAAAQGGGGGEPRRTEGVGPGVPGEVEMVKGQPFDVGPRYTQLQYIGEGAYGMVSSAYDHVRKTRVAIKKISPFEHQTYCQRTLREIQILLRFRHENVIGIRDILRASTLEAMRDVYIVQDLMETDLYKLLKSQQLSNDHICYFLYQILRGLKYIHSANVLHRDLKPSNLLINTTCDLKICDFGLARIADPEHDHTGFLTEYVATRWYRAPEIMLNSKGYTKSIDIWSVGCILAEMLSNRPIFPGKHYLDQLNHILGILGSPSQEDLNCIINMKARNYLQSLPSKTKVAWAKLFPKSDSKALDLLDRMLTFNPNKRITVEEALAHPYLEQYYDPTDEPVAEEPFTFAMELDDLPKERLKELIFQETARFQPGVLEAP
Mitogen-activated protein kinase; ERK1/ERK2 (Homo sapiens), sequence (P28482 whole entry, looked up): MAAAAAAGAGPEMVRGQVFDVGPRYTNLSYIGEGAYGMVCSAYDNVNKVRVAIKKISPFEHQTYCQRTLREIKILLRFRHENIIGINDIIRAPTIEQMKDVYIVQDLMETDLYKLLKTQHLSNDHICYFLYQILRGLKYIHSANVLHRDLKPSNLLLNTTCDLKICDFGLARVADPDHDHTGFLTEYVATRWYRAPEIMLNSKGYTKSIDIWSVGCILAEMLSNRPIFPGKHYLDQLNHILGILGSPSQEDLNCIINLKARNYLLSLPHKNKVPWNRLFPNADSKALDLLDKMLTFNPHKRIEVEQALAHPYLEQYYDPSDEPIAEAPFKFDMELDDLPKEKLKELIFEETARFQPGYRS

[24] = system: MCF7; assay: Cell cycle arrest in human MCF7 cells assessed as accumulation at G0-G1 phase after 24 hrs by propidium iodide/RNAse staining-based FACS analysis; format: functional
[25] = system: MCF7; assay: Cell cycle arrest in human MCF7 cells assessed as accumulation at […] phase at 3 uM after 48 hrs by propidium iodide/RNAse staining-based FACS analysis (reference value: 8.02 %); format: functional
[26] = Therapeutic index, ratio of IC50 for human MCF10A cells to IC50 for human T47D cells; format: cell-based, MCF-10A; conditions: MCF10A cells versus T47D cells, read-out: Ratio IC50
[27] = system: SW480; assay: Cytotoxicity against human SW480 cells after 3 days by SRB assay; format: functional, cell-based; conditions: SW480, 72 h; summary of the method: as §2
[28] = system: MCF7; assay: Induction of apoptosis in human MCF7 cells assessed as reduction in cyclin B1 protein expression at 2 uM by Western blotting analysis; format: functional, cell-based; summary of the method: as §1
[29] = Therapeutic index, ratio of IC50 for human CCD-18Co cells to IC50 for human HT-29 cells; format: cell-based; conditions: CCD-18Co cells versus HT-29 cells, read-out: Ratio IC50

With `C=C1CC[C@@H]2[C@](C)(CCC[C@]2(C)C(=O)OC)[C@H]1Cc1c(C)ccc2c1C(=O)C=CC2=O` the Activity [1] was 11.07%, the Activity [2] was 6% and the Activity [3] was 29.13%. It also gave an Activity [4] of 5.08%, a pIC50 [5] of 5.71 and a pIC50 [6] of 6.23. For the same molecule, the Activity [7] was “Active”, the selectivity ratio [8] was 9 and the selectivity ratio [9] was 6.85. For the same molecule, the Activity [10] was 19.5%, the pIC50 [11] was 6.46 and the Activity [12] was 15.56%. The pIC50 [13] was 6.48, the Activity [14] was 57.8% and the Activity [15] was “Non-toxic”. For the same molecule, the Activity [16] was “Active”, the Activity [17] was 19.25% and the Activity [18] was 66.6%. For the same molecule, the Activity [19] was “Active”, the Activity [20] was 12.5% and the Activity [21] was 9.63%. The selectivity ratio [22] was 0.56, the Activity [23] was “Active” and the Activity [24] was “Dose-dependent effect”. For the same molecule, the Activity [25] was 39.91%, the selectivity ratio [26] was 5 and the pIC50 [27] was 6.04. The Activity [28] was “Active” and the selectivity ratio [29] was 0.17.
